From ChEMBL document CHEMBL1833842, “1,3-Dihydro-2H-indol-2-ones derivatives: design, synthesis, in vitro antibacterial, antifungal and antitubercular study” (2011)
Values after ≈ are worked out from the molar mass of the structure shown.

Tests used:
[1] = test system: Streptococcus pyogenes; experiment: Antibacterial activity against 10^8 CFU/mL Streptococcus pyogenes MTCC 442 by broth microdilution method; format: functional
Method in brief: (§1)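 MTCC bacterial strains from IMTECH Chandigarh were grown in Mueller-Hinton broth, which was also used to dilute the compounds. Inoculum was turbidity-adjusted to 10⁸ CFU/mL, and DMSO served as diluent. Compounds from a 2000 stock were screened first at 500, 250 and 125; actives were retested in a second dilution series. Tubes were incubated overnight at 37 °C, and MIC was the lowest concentration with no visible growth. Clear tubes were subcultured overnight at 37 °C to tell bacteriostatic from bactericidal.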

[2] = test system: Candida albicans; experiment: Antifungal activity against 10^8 CFU/mL Candida albicans MTCC 227 by broth microdilution method; format: functional
Method in brief: (§2)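 Fungal MTCC cultures came from IMTECH Chandigarh. Mueller-Hinton broth served as growth and dilution medium, with DMSO as diluent. Inoculum was set to 10⁸ CFU/mL by turbidity. Serial dilutions from a 2000 stock gave a primary screen at 500, 250 and 125, followed by a secondary dilution series for actives. MIC was the lowest concentration inhibiting growth.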

[3] = test system: Aspergillus clavatus; experiment: Antifungal activity against 10^8 CFU/mL Aspergillus clavatus MTCC 1323 by broth microdilution method; format: functional; method in brief: as §2
[4] = test system: Salmonella typhi; experiment: Antibacterial activity against 10^8 CFU/mL Salmonella typhi MTCC 98 by broth microdilution method; format: functional, Salmonella enterica subsp. enterica serovar Typhi
Method in brief: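 Broth microdilution in Mueller-Hinton broth with MTCC strains, inoculum adjusted by turbidity to 10⁸ CFU/mL. Compounds were diluted from DMSO. Primary screen used 500, 250 and 125 concentrations, and actives were serially diluted further. Tubes were incubated overnight at 37 °C. MIC was the lowest concentration with no visible growth. Clear tubes were subcultured overnight at 37 °C to judge bacteriostatic versus bactericidal.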

[5] = test system: Staphylococcus aureus; experiment: Antibacterial activity against 10^8 CFU/mL Staphylococcus aureus MTCC 96 by broth microdilution method; format: functional; method in brief: as §1
[6] = test system: Pseudomonas aeruginosa; experiment: Antibacterial activity against 10^8 CFU/mL Pseudomonas aeruginosa MTCC 1688 by broth microdilution method; format: functional; method in brief: as §1
[7] = test system: Escherichia coli; experiment: Antibacterial activity against 10^8 CFU/mL Escherichia coli MTCC 443 by broth microdilution method; format: functional; method in brief: as §1
[8] = test system: Mycobacterium tuberculosis; experiment: Antituberculosis activity against 5 x 10^4 bacilli per tube Mycobacterium tuberculosis H37Rv assessed as growth inhibition at 1000 ug/mL incubated for 24 hrs measured after 28 days; format: functional; settings: read-out: GI
Method in brief: (§3)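 Conventional Lowenstein-Jensen method. Compound dilutions were made from a DMSO stock and added to liquid L-J medium, which was sterilized by inspissation. Tubes were incubated 24 h at 37 °C, then streaked with H37Rv (5 × 10⁴ bacilli per tube) harvested into 0.85% saline. Growth was checked at 12, 22 and 28 days at 37 °C against medium-only controls. MIC was the concentration giving no colonies or <20 colonies.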

[9] = test system: Aspergillus niger; experiment: Antifungal activity against 10^8 CFU/mL Aspergillus niger MTCC 282 by broth microdilution method; format: functional; method in brief: as §2
[10] = test system: Bacillus subtilis; experiment: Antibacterial activity against 10^8 CFU/mL Bacillus subtilis MTCC 441 by broth microdilution method; format: functional; method in brief: as §1
[11] = test system: Klebsiella pneumoniae; experiment: Antibacterial activity against 10^8 CFU/mL Klebsiella pneumoniae MTCC 109 by broth microdilution method; format: functional; method in brief: as §1
[12] = test system: Mycobacterium tuberculosis; experiment: Antituberculosis activity against 5 x 10^4 inoculum per tube Mycobacterium tuberculosis H37Rv after 24 hrs by Lowenstein-Jensen method; format: functional; method in brief: as §3
[13] = test system: Mycobacterium tuberculosis; experiment: Antituberculosis activity against 5 x 10^4 inoculum per tube Mycobacterium tuberculosis H37Rv assessed as growth inhibition at 500 ug/mL incubated for 24 hrs measured after 28 days; format: functional; settings: read-out: GI; method in brief: as §3
[14] = test system: Mycobacterium tuberculosis; experiment: Antituberculosis activity against 5 x 10^4 bacilli per tube Mycobacterium tuberculosis H37Rv assessed as growth inhibition at 62.5 ug/mL incubated for 24 hrs measured after 28 days; format: functional; settings: read-out: GI; method in brief: as §3
[15] = test system: Mycobacterium tuberculosis; experiment: Antituberculosis activity against 5 x 10^4 bacilli per tube Mycobacterium tuberculosis H37Rv assessed as growth inhibition at 250 ug/mL incubated for 24 hrs measured after 28 days; format: functional; settings: read-out: GI; method in brief: as §3

| Compound | MIC99 [1] | MIC [2] | MIC [3] | MIC99 ([4]; Salmonella enterica) | MIC99 [5] | MIC99 [6] | MIC99 [7] | inhibition of growth at 1000 µg/mL [8] | MIC [9] | MIC99 [10] | MIC99 [11] | MIC [12] | inhibition of growth at 500 µg/mL [13] | inhibition of growth at 62.5 µg/mL [14] | MIC99 ([4]; Salmonella enterica subsp. enterica serovar Typhi) | inhibition of growth at 250 µg/mL [15] |
| --- | --- | --- | --- | --- | --- | --- | --- | --- | --- | --- | --- | --- | --- | --- | --- | --- |
| CC1=C(c2nnc(/N=C3\C(=O)Nc4ccccc43)s2)C(c2ccccc2)NC(=O)N1 (centres undefined) | 500 µg/mL (≈ 1200 µM) | 250 µg/mL (≈ 600 µM) | 250 µg/mL (≈ 600 µM) | 250 µg/mL (≈ 600 µM) | 500 µg/mL (≈ 1200 µM) | 250 µg/mL (≈ 600 µM) | 500 µg/mL (≈ 1200 µM) | 98% | 250 µg/mL (≈ 600 µM) | 500 µg/mL (≈ 1200 µM) | 250 µg/mL (≈ 600 µM) | 1000 µg/mL (≈ 2400 µM) | – | – | – | – |
| CC1=C(c2nnc(/N=C3\C(=O)Nc4ccc(Br)cc43)s2)C(c2ccccc2)NC(=O)N1 (centres undefined) | 100 µg/mL (≈ 202 µM) | 500 µg/mL (≈ 1010 µM) | > 1000 µg/mL | 250 µg/mL (≈ 505 µM) | 100 µg/mL (≈ 202 µM) | 250 µg/mL (≈ 505 µM) | 250 µg/mL (≈ 505 µM) | – | 500 µg/mL (≈ 1010 µM) | 100 µg/mL (≈ 202 µM) | 200 µg/mL (≈ 404 µM) | 500 µg/mL (≈ 1010 µM) | 98% | – | – | – |
| COC1=CC(=O)C[C@@H](C)[C@]12Oc1c(Cl)c(OC)cc(OC)c1C2=O [GRISEOFULVIN] | – | 500 µg/mL (≈ 1420 µM) | 100 µg/mL (≈ 283 µM) | – | – | – | – | – | 100 µg/mL (≈ 283 µM) | – | – | – | – | – | – | – |
| CC1=C(c2nnc(/N=C3\C(=O)Nc4ccc([N+](=O)[O-])cc43)s2)C(c2ccccc2)NC(=S)N1 (centres undefined) | 200 µg/mL (≈ 419 µM) | 250 µg/mL (≈ 524 µM) | 250 µg/mL (≈ 524 µM) | 100 µg/mL (≈ 209 µM) | 100 µg/mL (≈ 209 µM) | 100 µg/mL (≈ 209 µM) | 62.5 µg/mL (≈ 131 µM) | – | 100 µg/mL (≈ 209 µM) | 100 µg/mL (≈ 209 µM) | 100 µg/mL (≈ 209 µM) | 62.5 µg/mL (≈ 131 µM) | – | 99% | – | – |
| NYSTATIN | – | 100 µg/mL | 100 µg/mL | – | – | – | – | – | 100 µg/mL | – | – | – | – | – | – | – |
| CC1=C(c2nnc(/N=C3\C(=O)Nc4ccc(I)cc43)s2)C(c2ccccc2)NC(=S)N1 (centres undefined) | 200 µg/mL (≈ 358 µM) | > 1000 µg/mL | > 1000 µg/mL | 250 µg/mL (≈ 448 µM) | 200 µg/mL (≈ 358 µM) | 250 µg/mL (≈ 448 µM) | 250 µg/mL (≈ 448 µM) | 98% | > 1000 µg/mL | 200 µg/mL (≈ 358 µM) | 200 µg/mL (≈ 358 µM) | 1000 µg/mL (≈ 1790 µM) | – | – | – | – |
| CC1(C)S[C@@H]2[C@H](NC(=O)[C@H](N)c3ccccc3)C(=O)N2[C@H]1C(=O)O [AMPICILLIN] | 100 µg/mL (≈ 286 µM) | – | – | 100 µg/mL (≈ 286 µM) | 250 µg/mL (≈ 715 µM) | 100 µg/mL (≈ 286 µM) | 100 µg/mL (≈ 286 µM) | – | – | 100 µg/mL (≈ 286 µM) | 100 µg/mL (≈ 286 µM) | – | – | – | – | – |
| CC1=C(c2nnc(/N=C3\C(=O)Nc4ccc(Cl)cc43)s2)C(c2ccccc2)NC(=S)N1 (centres undefined) | 200 µg/mL (≈ 428 µM) | 500 µg/mL (≈ 1070 µM) | 500 µg/mL (≈ 1070 µM) | 200 µg/mL (≈ 428 µM) | 200 µg/mL (≈ 428 µM) | 100 µg/mL (≈ 214 µM) | 200 µg/mL (≈ 428 µM) | – | 500 µg/mL (≈ 1070 µM) | 100 µg/mL (≈ 214 µM) | 200 µg/mL (≈ 428 µM) | 62.5 µg/mL (≈ 134 µM) | – | 99% | – | – |
| GENTAMICIN | 0.5 µg/mL | – | – | – | 0.25 µg/mL | 1 µg/mL | 0.05 µg/mL | – | – | 0.5 µg/mL | 0.05 µg/mL | – | – | – | 1 µg/mL | – |
| CC1=C(c2nnc(/N=C3\C(=O)Nc4ccc(Br)cc43)s2)C(c2ccccc2)NC(=S)N1 (centres undefined) | 100 µg/mL (≈ 196 µM) | 500 µg/mL (≈ 978 µM) | 500 µg/mL (≈ 978 µM) | 250 µg/mL (≈ 489 µM) | 100 µg/mL (≈ 196 µM) | 200 µg/mL (≈ 391 µM) | 200 µg/mL (≈ 391 µM) | – | 500 µg/mL (≈ 978 µM) | 100 µg/mL (≈ 196 µM) | 200 µg/mL (≈ 391 µM) | 250 µg/mL (≈ 489 µM) | – | – | – | 98% |
| CC1=C(c2nnc(/N=C3\C(=O)Nc4ccc(I)cc43)s2)C(c2ccccc2)NC(=O)N1 (centres undefined) | 200 µg/mL (≈ 369 µM) | > 1000 µg/mL | > 1000 µg/mL | 250 µg/mL (≈ 461 µM) | 250 µg/mL (≈ 461 µM) | 250 µg/mL (≈ 461 µM) | 250 µg/mL (≈ 461 µM) | 98% | > 1000 µg/mL | 250 µg/mL (≈ 461 µM) | 250 µg/mL (≈ 461 µM) | 1000 µg/mL (≈ 1840 µM) | – | – | – | – |
